From ChEMBL document CHEMBL3751708, “Structure guided design of potential inhibitors of human calcium-calmodulin dependent protein kinase IV containing pyrimidine scaffold” (Bioorg Med Chem Lett, 2016)

Key:
HEK293 [1] = experiment: Cytotoxicity against human HEK293 cells after 48 hrs by MTT assay; assay type: cell-based; details: HEK293, 48 h
HEK293 [2] = experiment: Cytotoxicity against human HEK293 cells up to 50 uM after 48 hrs by MTT assay; assay type: cell-based; details: hek293, 48 h
In short: (§1)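 HEK293 cells at 7000 per well, triplicates, treated the next day with inhibitors at 5-150 μM for 48 h. MTT was then added to fresh DMEM for 4-5 h at 37 °C. Formazan was dissolved in DMSO and read at 570 nm. Viability given as percent of untreated control.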

[3] = biological target: T1, Calcium/calmodulin-dependent protein kinase type IV (Homo sapiens) (UniProt Q16566); experiment: Binding affinity to human CAMK4 at pH 7.4 by fluorescence emission spectra analysis
T1 sequence (whole entry): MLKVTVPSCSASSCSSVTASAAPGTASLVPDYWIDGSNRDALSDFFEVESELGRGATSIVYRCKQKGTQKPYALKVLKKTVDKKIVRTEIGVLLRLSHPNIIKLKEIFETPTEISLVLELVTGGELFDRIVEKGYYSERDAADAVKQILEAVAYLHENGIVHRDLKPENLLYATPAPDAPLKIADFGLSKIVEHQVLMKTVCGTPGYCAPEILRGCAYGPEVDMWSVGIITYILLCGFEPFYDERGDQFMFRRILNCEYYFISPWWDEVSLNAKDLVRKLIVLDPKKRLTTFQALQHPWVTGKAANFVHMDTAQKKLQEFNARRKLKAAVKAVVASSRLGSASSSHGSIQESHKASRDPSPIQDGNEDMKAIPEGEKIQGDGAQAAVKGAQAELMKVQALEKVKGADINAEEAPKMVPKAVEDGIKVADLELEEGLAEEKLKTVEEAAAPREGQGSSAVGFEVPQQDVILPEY
In short: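 Recombinant CAMKIV kinase domain at 4 μM in 50 mM phosphate pH 7.4 with 150 mM NaCl, 25 °C. Titrated from a 1.0 mM ligand stock up to 132 μM final. Ligands were diluted from DMSO stock and dialyzed in buffer beforehand. Excitation at 280 nm, tryptophan emission read over 300-400 nm. Ka and n taken from a modified Stern–Volmer plot; three measurements.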

[4] = Cytotoxicity against human HuH7 cells after 48 hrs by MTT assay; assay type: functional, cell-based; details: Huh-7, 48 h
In short: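 Exponentially growing HuH7 hepatoma cells at 7000 per well, triplicates, dosed the next day with inhibitors at 5-150 μM for 48 h; curcumin served as positive control. MTT was then added in fresh DMEM for 4-5 h at 37 °C, and formazan was dissolved in DMSO and read at 570 nm. IC50 was derived from percent viability; three independent experiments, mean ± S.D.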

HEK293 [5] = experiment: Cytotoxicity against human HEK293 cells up to 25 uM after 48 hrs by MTT assay; assay type: cell-based; details: hek293, 48 h; in short: as §1

For `COc1ccc(Nc2cc(N3CCNCC3)ncn2)cc1`, the IC50 (HEK293 [1]) was over 400 µM, the Activity (HEK293 [2]) was “Non-toxic” and the Kapp [3] was 2.2 ×10⁸ /M. For the same compound, the IC50 [4] was 46 µM.

In the case of `N#Cc1cccnc1N1CCN(c2cc(Oc3cccc4cccnc34)ncn2)CC1`, the IC50 (HEK293 [1]) is reported as over 400 µM, the Activity (HEK293 [5]) is reported as “Non-toxic” and the Kapp [3] is reported as 4.6 ×10⁵ /M. For the same compound, the IC50 [4] was 104 µM.

For `Nc1cccc(Oc2cc(Oc3cccc4cccnc34)ncn2)c1`, the IC50 (HEK293 [1]) was 400 µM, the Activity (HEK293 [5]) was “Non-toxic” and the Kapp [3] was 1.6 ×10⁵ /M. It also gave an IC50 [4] of 116 µM.

With `COc1cc(/C=C/C(=O)CC(=O)/C=C/c2ccc(O)c(OC)c2)ccc1O` [CURCUMIN] the IC50 (HEK293 [1]) was over 400 µM and the IC50 [4] was 48 µM.
